# From PubChem BioAssay
# Ecoli rRNA inh: reduced GFP signal of wild-type E. coli, primary screen, bacterial rRNA inhibitor project, GFP/RFP fluorescence, OD600, single point | E. coli WT GFP vs humanized-ribosome RFP mutants, 24 h; active compounds read low; DMSO median 0, no signal -100 | GFP signal change (wild-type ribosome), % (test concentration not listed) | 350,000 tested, 1.6% active | AID 720706, 2013;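 active = significant combined selectivity score with lowered wild-type GFP, culture density cut under 30%, mutant RFP and density less affected; inactive = any of these conditions unmet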
# ERAP1 HTS inh: human ERAP1 aminopeptidase inhibitors, primary screen, biochemical, single point, plate reader; Endoplasmic reticulum aminopeptidase 1 (Homo sapiens), Q9NZ08; recombinant ERAP1, Leu-AMC fluorescence, 60 min; inhibition, % at 10.7 µM; 340,000 tested, 0.15% active; AID 652197, 2013;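 active = mean replicate inhibition of at least 30%, or all replicates individually reaching that 30% level; inactive = mean below 30% and not every replicate reaching it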;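 note: 0% = neutral control wells and 100% = L-leucinethiol positive control wells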
# PGC1a acetyl inh: inhibitors of PGC1a acetylation signal, primary screen, cell-based, U2OS, AlphaScreen, inhibitor mode; AlphaScreen anti-acetyl-lysine; with virally co-expressed GCN5 acetyltransferase; inhibition, % at 15.6 µM; 350,000 tested, 0.17% active;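 active = every replicate shows inhibition of at least 40%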;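 note: 0% = neutral control wells and 100% = positive control wells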
# FGF22 binding: binders of human FGF22 protein, primary screen, FGF22 synaptogenesis inhibitor project, biophysical, thermal shift, single point; recombinant FGF22 thermal shift, SYPRO orange fluorescence; percent of sucrose octasulfate shift, DMSO zero; activity (Tm shift, normalised), % at 9.99 µM; Fibroblast growth factor 22 (Homo sapiens), Q9HCT0; 340,000 tested, 1.5% active; AID 651658, 2012;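 active = mean Tm shift, scaled 0 neutral to 100 positive control, at about 1.3% or above, every replicate too, limit read from the data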
# Target sequence (Q9HCT0 whole entry, looked up): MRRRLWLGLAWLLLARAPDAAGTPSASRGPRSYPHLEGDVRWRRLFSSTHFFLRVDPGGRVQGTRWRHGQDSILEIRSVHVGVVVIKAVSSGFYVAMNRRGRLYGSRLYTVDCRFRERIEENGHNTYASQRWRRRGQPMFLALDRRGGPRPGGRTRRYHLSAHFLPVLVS
# Env fusion inh: inhibitors of HIV-1 Env-driven cell-cell fusion, primary screen, HeLa-JRFL effector, CEM21 target cells, luciferase | 360,000 tested, 1.1% active | AID 651610, 2012 | inhibition, % at 12.3 µM;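 active = mean replicate inhibition score of at least 50 and every replicate individually at or above 50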;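 note: 0% = plate neutral controls and 100% = maraviroc near 300 nM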
# Cneo AK release: Cryptococcus neoformans cell lysis inducers, primary screen, AK release luminescence, single concentration. lysis activity, % at 15 µM. C. neoformans lysis, adenylate kinase release luminescence, 4 h; normalised: neutral wells 0, clomiphene wells 100. 360,000 tested, 0.2% active. AID 651654, 2012;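 active = mean lysis activity across replicates of at least 80%, whatever share of replicates individually reach that level; inactive = mean lysis activity below 80%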
#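 Assay system: Cryptococcus neoformans yeast cells / Dosing: single-point compound dose / Timing: 4 h at 37 °C static, read 1 h later / Measured by: luminescence of released adenylate kinase using an AK detection reagent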
# Starred values were filed as active, the others as inactive; x = not tested or not shown; [ ] = dose if it differs, or a comment. Sampled rows, rich in hits. Any-hit rate of the full collection: about 3.5%.
SMILES,Ecoli rRNA inh,ERAP1 HTS inh,PGC1a acetyl inh,FGF22 binding,Env fusion inh,Cneo AK release
CCc1ccc(OCC(=O)O/N=C(\N)c2ccccn2)cc1,-22.4*,1.7,2.0,-0.1,-67.8,-8.6
O=C(O)CSc1c(-c2ccccc2)c2cc(Cl)ccc2[nH]c1=O,-28.1*,-2.8,x,-0.1,7.2,x
COc1ccc(NC(=O)CSc2ccccn2)c([N+](=O)[O-])c1,-26.1*,0.9,5.2,-0.1,-22.3,1.2
CC(CNC(=O)[C@H]1O[C@@H](n2cnc3c(=O)[nH]c(N)nc32)[C@H](O)[C@@H]1O)c1ccccc1 (stereo partly specified),14.1,-0.4,x,0.1,2.6,x
CCN1CCN(c2ncnc3scc(-c4ccc(OC)cc4)c23)CC1,-2.8,3.8,1.8,-0.2,22.7,-3.7
O=C(CCl)N=c1sccn1Cc1cccc2ccccc12,-1.4,1.2,x,0.3,66.3*,x
Cc1ccc(/C=C/C(=O)O)cc1S(=O)(=O)N1CCc2ccccc21,-32.4*,2.9,x,-0.1,-2.8,1.5
O=C(COC(=O)Cc1ccc(Cl)cc1)Nc1c(F)cccc1F,-2.9,1.7,-3.2,44.2*,2.9,3.4
COc1cccc(Nc2nc(CN)cs2)n1,x,-4.4,3.7,-0.1,57.1*,-10.9
O=C(C[C@@H]1CC[C@H](NC(=O)c2ccc(F)cc2)[C@@H](CO)O1)NCCc1ccccc1,0.5,0.4,-5.3,-0.2,-16.1[16.7 µM],-1.6
CC1(C(=O)NNC(=O)C2CCCCC2)CC1(Cl)Cl (stereo unspecified),-26.9*,4.3,1.3,-0.1,-8.4,2.1
CCCCSc1nc2ccc(Nc3nc(N4CCOCC4)nc(N4CCOCC4)n3)cc2s1,x,x,-7.5,x,x,1.2
CC(C)=NNc1nc(-c2ccc([N+](=O)[O-])cc2)cs1,-34.5*,0.2,-0.8,-0.1,-6.7,x
O=C(C1CCN(Cc2cn[nH]c2-c2ccc(F)cc2F)CC1)N1CCOCC1,11.0,2.3,x,44.1*,10.7,x
Cc1cc(=O)[nH]c(N/N=C/c2ccccc2Cl)n1,-0.4,2.7,4.1,-0.3,-9.5,-0.6
C[C@@H]1CCCCO[C@H](CN(C)Cc2ccc(C(F)(F)F)cc2)[C@H](C)CN([C@H](C)CO)C(=O)c2cc(NS(=O)(=O)c3cccs3)ccc2O1,-1.4,1.5,-12.8,-0.4,59.6*[16.7 µM],-0.2
COc1ccccc1N1CCN(C(=O)CCc2ccccc2)CC1,6.8,-3.9,x,-0.1,-0.6,-1.7
COC(=O)C1=C(C)N(Cc2ccco2)C(=O)C1,x,x,9.8,x,x,-1.3
Cc1cc(NS(=O)(=O)c2ccc(NC(=O)CCCC(=O)O)cc2)nc(C)n1,x,x,2.5,x,x,-0.1
CCOc1ccc(CN2C(=O)c3ccccc3C2=O)cc1C(=O)NC1CC(C)(C)NC(C)(C)C1,12.8,49.2*,-0.5,0.2,x,-0.5
COc1cccc(NC(=O)CN(C)C(=O)C2CC3C=CC2C3)c1 (stereo unspecified),2.8,1.7,5.4,x,-446.6,-0.8
COc1ccc(OC)c(NC(=O)CSc2nncc(=O)n2N)c1,x,-7.9,x,-0.1,4.5,0.9
CC(C)NC(=S)NNc1ncnc2sc3c(c12)CC(C)(C)OC3,10.2,1.1,7.0,x,-7.6,0.2
CN(c1ccccc1)c1nc(N)c([N+](=O)[O-])c(N2CCCCC2)n1,-25.4,5.4,x,-0.3,-4.1,x
O=C(/C=C/c1ccc(F)cc1)N1CCCN(C(=O)/C=C/c2ccc(F)cc2)CC1,x,x,-1.0,x,26.8,6.3
SMILES,Ecoli rRNA inh,ERAP1 HTS inh,PGC1a acetyl inh,FGF22 binding,Env fusion inh,Cneo AK release
CC(C)[C@H](NC(=O)[C@H](CCCN=C(N)N)NC(=O)NC(Cc1ccccc1)C(=O)O)C(=O)NC(C=O)CCCN=C(N)N (stereo partly specified),x,35.4*,2.8,0.0,7.6,-0.8
CCCCNC(=O)CSc1nc(O)c(Cc2ccc(OC)cc2)c(=O)[nH]1,12.8,2.3,4.5,0.1,-5.6,0.0
CC(C)NC(=O)Nc1ccc2c(c1)CC(=O)N([C@H](C)CO)C[C@@H](C)[C@@H](CN(C)Cc1ccc(Oc3ccccc3)cc1)O2,-0.8,2.1,-6.2,-0.4,x,104.7*
COCC(C)OC(=O)C(C#N)c1nc2ccccc2nc1N1CCN(Cc2ccccc2)CC1 (stereo unspecified),x,x,-7.2,x,x,-1.8
C[C@@H]1CN([C@@H](C)CO)C(=O)c2cc(NC(=O)c3ccccc3)ccc2O[C@@H](C)CCCCO[C@H]1CN(C)CC1CCCCC1,0.3,-0.4,13.2,-0.4,62.5*[16.7 µM],-1.6
Cc1ccc(S(=O)(=O)Nc2ccc(S(=O)(=O)Nc3cc(C)nc(C)n3)cc2)cc1,-5.8,-0.1,x,43.4*,6.9,2.2
CCN(CC)S(=O)(=O)c1ccc(N2CCCC2)c(NC(=O)Cc2c(F)cccc2Cl)c1,2.5,-1.2,x,0.0,56.7*,2.8
COc1cccc(C(=O)Nc2ccc3c(c2)C(=O)N(C)C[C@H](OC)[C@H](C)CN(CCc2ccccc2)[C@@H](C)CO3)c1,-1.0,x,-9.4,0.8,31.0[16.7 µM],-2.9
C/C(CC(=O)Nc1ccc(Cl)cc1C(F)(F)F)=N\NC(=O)c1ccccn1,0.5,2.8,x,43.3*,-7.8,x
Cc1ccc(NC(=O)CCNC(=O)c2ccc(Br)cc2)nc1,14.9,-1.2,-8.5,-0.1,12.8,-3.9
CN(C)CCCN(C(=O)c1ccc(S(=O)(=O)N2CCc3ccccc3C2)cc1)c1nc2c(F)cccc2s1,-46.7*,3.1,x,x,2.1,0.1
CN1C(=O)c2cc(NS(=O)(=O)c3cccc(F)c3)ccc2OC[C@H]2O[C@H](CC(=O)O)CC[C@H]21,-2.1,-2.5,2.8,-0.1,x,96.5*
COc1ccccc1CNC(=O)CSc1ccccc1,-12.9,0.8,x,0.0,-3.0,x
O=C(c1cc2c(=O)n3ccccc3nc2s1)N1CCN(Cc2ccc3c(c2)OCO3)CC1,9.9,-45.3,7.4,43.0*,16.5,x
C/C(=N/NC(=O)c1cc(C)[nH]n1)c1ccco1,17.4,6.1,-12.2,0.0,-8.6,x
CN1CCc2c(sc(NC(=O)c3ccc([N+](=O)[O-])o3)c2C(N)=O)C1,-53.1,7.6,x,0.0,71.7*,2.0
Cc1cc(NC(=O)COc2cccc(C)c2C)no1,5.2,5.2,-5.9,0.0,-26.0,-0.4
